Only some compounds are listed: those with a hit (about 2.4% of all), similar ones and a draw of the others.
mABHD4 FP: ABHD4 inhibitors, primary screen, biochemical, fluorescence polarization, mouse; (Lyso)-N-acylphosphatidylethanolamine lipase (Mus musculus), Q8VD66; purified mABHD4, FP-Rh probe fluorescence polarization; inhibition, % at 8.92 µM; actives 0.54% (n = 370,000);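 active means inhibition exceeding the mean over every tested compound plus 3 SD, cut at about 30% in these data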
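Material: mouse ABHD4 enzyme, wild type; Benchmarks: S159A mutant high control, sample median low control; Buffer or medium: HEPES pH 7.0, NaCl, Pluronic buffer; Signal: fluorescence polarization; Read-out: percent inhibition of probe binding, normalized to plate controls; Timing: pre-incubation 45 min, probe exposure 60 min, at 25 °C; Dosing: 8.92 µM, single dose.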
HTRA1 inh: HTRA1 serine protease inhibitors, primary screen, biochemical, fluorescence polarization, HTS | inhibition, % at 5.96 µM | actives 0.5% (n = 340,000) | Q92743 | recombinant HTRA1, FP-rhodamine activity-based probe | AID 504803, 2011; in the data active means inhibition above about 36%
GASC-1 inh: inhibitors of GASC-1 histone demethylase, primary screen, biochemical, fluorescence, DELFIA europium; Lysine-specific demethylase 4C (Homo sapiens), Q9H3R0; GST-JMJD2C(1-420) H3K9me3 demethylation; inhibition, % at 2.35 µM; actives 0.069% (n = 330,000);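 active means more than half of a compound's replicate wells show inhibition beyond 50%, single wells judged on their own value; inconclusive means some, but no more than half, of replicates pass 50% inhibition; inactive means no replicate passes 50% inhibition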;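 further: signal counts dimethyl H3K9 product captured on neutravidin plate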
SIAE primary: human SIAE inhibitors, primary screen, biochemical, fluorescence polarization, FP-Rh probe, 1536-well HTS | Sialate O-acetylesterase (Homo sapiens), Q9HAT2 | inhibition, % at 9.66 µM | SIAE FP-Rh probe binding | actives 0.69% (n = 370,000);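 active means inhibition above a cutoff: mean of compounds within the control limits plus 3 SD of those, cut at about 17% in these data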
Target sequence (Q9HAT2 whole entry, looked up): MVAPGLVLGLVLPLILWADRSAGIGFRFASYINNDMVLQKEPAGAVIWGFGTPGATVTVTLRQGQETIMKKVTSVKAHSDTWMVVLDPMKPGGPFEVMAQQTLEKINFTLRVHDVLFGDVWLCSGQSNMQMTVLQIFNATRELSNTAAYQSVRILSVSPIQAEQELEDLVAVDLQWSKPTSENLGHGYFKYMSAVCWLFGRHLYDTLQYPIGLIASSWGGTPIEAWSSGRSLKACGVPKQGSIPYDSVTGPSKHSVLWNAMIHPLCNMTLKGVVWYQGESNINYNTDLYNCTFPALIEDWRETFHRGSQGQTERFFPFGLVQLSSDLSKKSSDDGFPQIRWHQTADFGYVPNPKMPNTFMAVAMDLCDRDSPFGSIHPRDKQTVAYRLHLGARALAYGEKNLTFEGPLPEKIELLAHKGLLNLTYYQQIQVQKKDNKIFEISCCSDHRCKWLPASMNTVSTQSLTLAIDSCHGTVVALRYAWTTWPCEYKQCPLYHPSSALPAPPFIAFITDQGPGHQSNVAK
PRMT1 FP inh: PRMT1 methyltransferase inhibitors, primary screen, biochemical, fluorescence polarization; actives 1.3% (n = 370,000); inhibition, % at 2.79 µM; AID 652257, 2013; recombinant PRMT1, activity-based probe fluorescence polarization;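 active means inhibition above about 21% made by adding two undisclosed values, limit read from the data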
A number is an active result; - = inactive; ? = inconclusive; . = no result shown.

SMILES	mABHD4 FP	HTRA1 inh	GASC-1 inh	SIAE primary	PRMT1 FP inh
COc1ccc(C(NC(=O)/C=C/c2ccco2)c2ccc(OC)c(OC)c2)cc1 (stereo not drawn)	-	-	-	-	25
C=C1C(=O)c2sccc2C(c2ccc(OC)c(OC)c2)C1COC(C)=O (stereo not drawn)	-	-	.	-	24.1
CCOC(=O)Oc1ccc2c(=O)c(Oc3cccc(C)c3)coc2c1	-	50.6	-	-	-
Cc1n[nH]c(=S)n1/N=C/c1c(O)ccc2ccccc12	-	-	-	-	-
CCCCc1cccc2[nH]cc(C)c12	-	.	.	-	-
Cc1ccc(N2C(=O)CC(Sc3ncccc3C(=O)O)C2=O)cc1 (stereo not drawn)	-	-	-	-	-
S=c1[nH]nc(-c2n[nH]c3c2CCC3)n1N=Cc1cccs1	-	.	.	-	-
N#CCCCN1C(=O)C(=C(C#N)C#N)c2ccccc21	-	-	-	-	24
O=C(CSC1=NCCS1)Nc1ccnc2ccccc12	-	-	-	-	23
CCCC(=O)N(C1CC(C)C(C#N)(C#N)C1(C#N)C#N)N(C)C (stereo not drawn)	-	-	-	-	22
CC(=O)Nc1ccc(C23CC4CC(CC(C4)C2)C3)cc1	-	-	-	-	-
Nn1cc(-c2ccccc2)nc1SCC(=O)Nc1ccc(S(N)(=O)=O)cc1	-	-	-	-	23
COCCN(Cc1ccc(C)cc1)C(=O)[C@H]1O[C@@H](n2ccc(N)nc2=O)[C@H](O)[C@@H]1O	-	.	.	-	-
Cn1cnnc1Sc1nc2ccccc2nc1NS(=O)(=O)c1ccccc1	-	-	-	-	-
COc1ccc(OCC(=O)N/N=C/C(C)=C/c2ccco2)c(Br)c1	-	-	67.0	-	-
COC(=O)[C@]12C[C@H](CC(=O)NCc3ccc(C)o3)C(=O)N(Cc3ccco3)C1=C[C@H](COCc1ccccc1)O[C@@H]2C	-	.	.	-	-
CC(=O)Nc1sc(N/N=C\c2ccc(O)cc2)nc1-c1cccs1	-	-	-	-	23
C#CCOCCOCCOCCNc1nc(N2CCN(C(=O)CCCCCCCCCCNC(=O)[C@H](CO)n3cc(CCCSC)nn3)CC2)nc(N2CCN(C(=O)CCCCCCCCCCNC(=O)[C@H](CCCN=C(N)N)n3cc(C[C@@H](C)CC)nn3)CC2)n1	.	-	57	.	.
O=C(Cc1ccc(F)cc1)N/N=C/c1ccc(-c2ccc(Cl)c(C(=O)O)c2)o1	-	-	-	-	-
COC(=O)c1ccc(NCc2cc(O)ccc2O)cc1O	-	-	.	-	23
CN(CC#CC1=CCCCC1)/C(N)=N/C(=O)OCc1ccccc1	-	.	.	-	-
c1cc(N2CCOCC2)ccc1-c1ccc2nncn2c1	-	.	.	-	-
O=C(CN1C(=O)/C(=C\c2ccco2)SC1=S)Nc1ccc(O)cc1C(=O)O	-	-	?	-	43
O=C(NCC1COc2ccccc2O1)c1ccc(NC(=O)c2c(Cl)cccc2Cl)cc1 (stereo not drawn)	-	.	.	-	-
Cc1ccc2cc(CN(CCN3CCOCC3)Cc3nnnn3Cc3ccco3)c(=O)[nH]c2c1C	-	-	-	-	-
SMILES	mABHD4 FP	HTRA1 inh	GASC-1 inh	SIAE primary	PRMT1 FP inh
COC(=O)[C@H](CC(C)C)N(Cc1cn(Cc2ccc(C)cc2)nn1)S(=O)(=O)c1ccccc1Br	-	.	.	-	-
O=C(O)c1cccc(S(=O)(=O)Nc2ccc3oc(=O)sc3c2)c1	-	-	-	-	85
Cc1[nH]n(-c2ccccc2)c(=O)c1-c1ccccc1	-	-	-	18	-
O=C(O)c1cccc(-n2cccc2/C=C/[N+](=O)[O-])c1	-	-	-	-	26
O=C(C1CCN(S(=O)(=O)c2ccc3[nH]c(=O)oc3c2)CC1)N1CCCC1	-	.	.	-	-
Cc1ccc(-c2cc(C(=O)NN=Cc3cccc(OCc4ccccc4)c3)[nH]n2)cc1C	-	.	.	-	-
CC1CCCN(C(=O)c2ccc3ncsc3c2)C1 (stereo not drawn)	-	-	.	-	24
O=C(Nc1ccc(Cl)cc1)OC1CCC12CCC(c1ccccc1)CC2 (stereo not drawn)	-	.	.	-	-
S=C(NCCCc1cnc[nH]1)NCCCN(Cc1ccccc1)c1ccc(Br)cn1	-	.	.	-	-
COC(=O)C1=C(C)Nc2ccc(C)cc2S1	-	-	-	-	23.6
COC(=O)[C@@]1(Sc2ccc(C)cc2)CC(=O)N(C(=O)/C=C/c2ccccc2)[C@@H]1c1ccccc1	-	.	.	-	-
O=C(NCc1ccco1)c1cnn2c(C(F)(F)F)cc(-c3cccs3)nc12	-	-	-	-	23.3
COc1ccccc1C(=O)NC1CCCCN(Cc2ccc(OC(F)(F)F)cc2)C1=O (stereo not drawn)	-	.	.	-	-
Cc1ccccc1OCC(=O)N/N=C/c1ccco1	-	-	-	-	-
CCCC/C=C1/[C@H](CC)N(C)C2=N[C@@H](c3ccccc3)CC(=O)N21	-	.	.	-	-
Fc1ccccc1C1CC(c2ccco2)=Nc2ccccc2S1 (stereo not drawn)	-	-	-	-	71
CCN1C(=O)/C(=C2\SC(=S)N(NC(=O)c3cccnc3)C2=O)c2ccccc21	-	-	-	-	21
O=C(CCc1c[nH]c2ccccc12)N1CCN(c2ccc(O)cc2)CC1	-	-	-	-	22
CC(=O)N(C1=C(Cl)C(=O)c2ccccc2C1=O)C1CCCCC1	-	-	-	-	92.0
COc1cc(C(=O)Nc2nc(C)c(Cc3ccc4c(c3)OCO4)s2)cc(OC)c1OC	-	-	-	-	23
COC(=O)c1cc2c(c3c4cc(C)ccc4n(C(=O)c4ccccc4)c13)C(=O)N(Cc1ccccc1)C2	-	.	.	-	-
CCC(c1nnc(SCC(=O)NCCc2ccc(Cl)cc2Cl)o1)N(C)C (stereo not drawn)	-	-	-	-	21
O=C1C=CC2(C=C1)O[C@H](Cc1ccccc1)[C@@H](Cc1ccccc1)O2	-	-	.	-	51
COC(=O)C1=C(C)N(C)C(=NCc2cc(OC)c(OC)c(OC)c2)NC1c1cccc(Cl)c1 (stereo not drawn)	-	.	.	-	-
S=c1[nH]nc(COc2ccccc2)n1/N=C/C=C/c1ccccc1	-	-	-	-	-
Cc1ccc(NC(=O)c2ccc(=O)[nH]n2)cc1S(=O)(=O)Nc1ccc(SC(F)F)cc1	-	-	-	-	46
CCc1ccc(N2CC(C(=O)OC)CC2=O)cc1 (stereo not drawn)	-	-	-	-	-
O=C(O)c1[nH]c2ccccc2c1C(c1cc(Cl)cc([N+](=O)[O-])c1O)c1c(C(=O)O)[nH]c2ccccc12	68	-	-	-	-
CCOc1ccccc1CNC(=O)c1ccc2c(c1)N(CC)CCS2	-	-	-	-	23

High-throughput results from PubChem BioAssay.
